Data from ChEMBL document CHEMBL2396575, “Curcumin-I Knoevenagel's condensates and their Schiff's bases as anticancer agents: synthesis, pharmacological and simulation studies” (Bioorg Med Chem, 2013).

Key:
[1] = test system: DNA; assay: Binding affinity to calf thymus DNA assessed as hypochromicity by UV-vis spectroscopic analysis relative to control; assay type: nucleic-acid assay; parameters: concentration or dose not given beside the values; conditions: Bos taurus
How it was run: (§1)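 Ct-DNA stock in tris–HCl pH 7.2–7.3, stored at 4 °C, used within 4 days; A260/A280 ≥1.8. DNA concentration from ε260 6600 M⁻¹ cm⁻¹. Compound dissolved in methanol (2.0×10^-4 M) and titrated with DNA (0.3–2.1 ×10^-4) in tris–HCl, UV–vis spectra recorded after each addition. Kb from modified Benesi–Hildebrand (Wolfe) equation.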

[2] = test system: MCF7; assay: Anticancer activity against wild-type human MCF7 cells assessed as cell viability at 0.001 ug/mL after 24 hrs by MTT assay relative to control; assay type: functional; conditions: MCF7, 24 h, read-out: Activity
How it was run: (§2)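 MCF-7 cells grown in low-glucose DMEM with 10% FBS plus antibiotic/antimycotic. Seeded at 2×10^3 cells/well, incubated 24 h at 37 °C in humidified 5% CO2, then exposed to test compounds for 24 h. Cells washed with PBS, given MTT for 4 h at 37 °C, formazan dissolved in DMSO, absorbance read at 570 nm. Viability taken as the ratio of treated to blank.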

[3] = test system: MCF7; assay: Anticancer activity against wild-type human MCF7 cells assessed as cell viability at 0.1 ug/mL after 24 hrs by MTT assay relative to control; assay type: functional; conditions: MCF7, 24 h, read-out: Activity; how it was run: as §2
[4] = test system: MCF7; assay: Anticancer activity against wild-type human MCF7 cells assessed as cell viability at 0.01 ug/mL after 24 hrs by MTT assay relative to control; assay type: functional; conditions: MCF7, 24 h, read-out: Activity; how it was run: as §2
[5] = test system: DNA; assay: Binding affinity to calf thymus DNA by Benessi-Hilderbrand equation; assay type: nucleic-acid assay; conditions: Bos taurus; how it was run: as §1
[6] = test system: MCF7; assay: Anticancer activity against wild-type human MCF7 cells assessed as cell viability at 1 ug/mL after 24 hrs by MTT assay relative to control; assay type: functional; conditions: MCF7, 24 h, read-out: Activity; how it was run: as §2
[7] = Hemolytic activity in rabbit RBC at 100 ug/mL after 3 hrs by colorimetric assay relative to control; assay type: ADME, cell-based, Oryctolagus cuniculus, Erythrocyte; conditions: rabbit red blood cells (RBC), read-out: Activity
How it was run: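 Rabbit whole blood diluted 0.1 mL in 0.9 mL PBS, incubated with test compound at 37 °C for 3 h, then centrifuged at 3800 rpm for 15 min. Supernatant mixed with Drabkin's reagent for 15 min, cyanmethemoglobin read at 540 nm against a hemoglobin standard curve. Compound absorbance at 540 nm subtracted. Saline served as negative control, distilled water as positive.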

[8] = test system: MCF7; assay: Anticancer activity against wild-type human MCF7 cells assessed as cell viability at 0.0001 ug/mL after 24 hrs by MTT assay relative to control; assay type: functional; conditions: MCF7, 24 h, read-out: Activity; how it was run: as §2

Compound	Activity [1]	viability at 0.001 µg/mL [2]	viability at 0.1 µg/mL [3]	viability at 0.01 µg/mL [4]	Kb [5]	viability at 1 µg/mL [6]	hemolysis at 3 h, 100 ug/mL [7]	viability at 0.0001 µg/mL [8]
COc1cc(/C=C/C(=N\NC(N)=O)C(=Cc2cn(-c3ccccc3)nc2-c2ccccc2O)C(/C=C/c2ccc(O)c(OC)c2)=N/NC(N)=O)ccc1O	10%	91%	86%	91%	3 ×10⁴ /M	87%	25%	92%
O=Cc1cn(-c2ccccc2)nc1-c1ccc(Cl)cc1	5.6%	98%	90%	98%	7.6 ×10⁴ /M	59%	9%	100%
COc1cc(/C=C/C(=N\NC(N)=O)C(=Cc2cn(-c3ccccc3)nc2-c2ccc(Cl)cc2)C(/C=C/c2ccc(O)c(OC)c2)=N/NC(N)=O)ccc1O	11%	81%	78%	81%	8.1 ×10⁵ /M	74%	17%	87%
COc1cc(/C=C/C(=O)C(=Cc2cn(-c3ccccc3)nc2-c2ccccc2O)C(=O)/C=C/c2ccc(O)c(OC)c2)ccc1O	13%	97%	91%	93%	2.1 ×10⁴ /M	88%	20%	100%
COc1cc(/C=C/C(=O)C(=Cc2cn(-c3ccccc3)nc2-c2ccc(Cl)cc2)C(=O)/C=C/c2ccc(O)c(OC)c2)ccc1O	8.1%	81%	72%	75%	7.8 ×10⁵ /M	65%	16%	95%
COc1cc(/C=C/C(=O)C(=Cc2cn(-c3ccccc3)nc2-c2cccc([N+](=O)[O-])c2)C(=O)/C=C/c2ccc(O)c(OC)c2)ccc1O	29%	96%	85%	88%	9.4 ×10⁴ /M	70%	14%	99%
COc1cc(/C=C/C(=N\NC(N)=O)C(=Cc2cn(-c3ccccc3)nc2-c2cccc([N+](=O)[O-])c2)C(/C=C/c2ccc(O)c(OC)c2)=N/NC(N)=O)ccc1O	9%	89%	68%	86%	9.1 ×10⁴ /M	67%	16%	91%
O=Cc1cn(-c2ccccc2)nc1-c1cccc([N+](=O)[O-])c1	5.2%	89%	86%	89%	2.5 ×10³ /M	75%	10%	89%
COc1cc(/C=C/C(=N\NC(N)=O)C(=Cc2cn(-c3ccccc3)nc2-c2ccc([N+](=O)[O-])cc2)C(/C=C/c2ccc(O)c(OC)c2)=N/NC(N)=O)ccc1O	8%	105%	92%	95%	2.6 ×10⁴ /M	98%	11%	110%
COc1cc(/C=C/C(=O)C(=Cc2cn(-c3ccccc3)nc2-c2ccc([N+](=O)[O-])cc2)C(=O)/C=C/c2ccc(O)c(OC)c2)ccc1O	12.3%	98%	92%	95%	1.4 ×10⁴ /M	90%	10%	98%
O=Cc1cn(-c2ccccc2)nc1-c1ccccc1O	6.2%	97%	73%	92%	1.4 ×10³ /M	79%	18%	96%
O=Cc1cn(-c2ccccc2)nc1-c1ccc([N+](=O)[O-])cc1	7.7%	97%	96%	86%	1.9 ×10³ /M	80%	7%	106%
COc1cccc2c1C(=O)c1c(O)c3c(c(O)c1C2=O)C[C@@](O)(C(=O)CO)C[C@@H]3O[C@H]1C[C@H](N)[C@H](O)[C@H](C)O1 [DOXORUBICIN]	–	–	–	–	–	–	42%	–
